For 16 molecules, viability results are on record in ChEMBL document CHEMBL1137717, “Synthesis and in vitro antiproliferative activity of novel 1-benzhydrylpiperazine derivatives against human cancer cell lines” (Eur J Med Chem, 2009).

Molecules are shown by their SMILES.

One data set has as its system HepG2. Description: Cytotoxicity against human HepG2 cells assessed as cell survival at 100 uM after 24 hrs by MTT assay relative to control. The format is functional. Particulars: HepG2, 24 h, read-out: Survival. The procedure, abridged:
(§1)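 Cells grown in DMEM with 10% FCS (HT-29 in McCoy's with 10% FCS), seeded in 96-well plates, and grown 48 h before dosing. Exposed to 100 µM final compound (0.1% DMSO) for 24 h at 37 °C. MTT 1 mg/ml in medium was added for 4 h, formazan dissolved in DMSO, and A570 read. Survival is relative to the 0.1% DMSO control (100%); triplicate, mean ± SD.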
For orientation: Tetrazolium assays rely on reduction of a dye to a coloured formazan, in cell work by metabolically active cells.

The next data set has as its system MCF7. Briefly: Cytotoxicity against human MCF7 cells assessed as cell survival at 100 uM after 24 hrs by MTT assay relative to control. The format is functional. Particulars: MCF7, 24 h, read-out: Survival. Put shortly: as §1
Data set [1] is described as follows: Cytotoxicity against human NF103 cells assessed as cell survival at 100 uM after 24 hrs by MTT assay relative to control. It is filed as cell-based. Conditions: read-out: Survival. The procedure, abridged:
as §1

The next data set has as its system HeLa. Description: Cytotoxicity against human HeLa cells assessed as cell survival at 100 uM after 24 hrs by MTT assay relative to control. Conditions: read-out: Survival. The format is functional. The procedure, abridged:
as §1

Another data set concerns HT-29. Description: Cytotoxicity against human HT-29 cells assessed as cell survival at 100 uM after 24 hrs by MTT assay relative to control. Conditions: HT-29, 24 h, read-out: Survival. It is filed as functional. Put shortly:
as §1

Take `COc1cccc(NC(=S)N2CCN(C(c3ccccc3)c3ccccc3)CC2)c1`: the viability at 100 µM is 64.5% with HepG2, 58.7% with MCF7, 72.8% with HeLa and 64.8% in the data set with HT-29. In addition, the viability at 24 h, 100 µM in data set [1] stood at 57.8%.
Consider `Fc1ccc(NC(=S)N2CCN(C(c3ccccc3)c3ccccc3)CC2)cc1`, for which the viability at 100 µM in the data set on HepG2 worked out at 45.4%; in the data set with MCF7 it was 43.9%; in the data set with HeLa, 48.4%; in the data set with HT-29, 47.4%. The viability at 24 h, 100 µM in data set [1] was 52.7%.
For the molecule `O=C(N1CCCC1)N1CCN(C(c2ccccc2)c2ccccc2)CC1`, the viability at 100 µM in the data set on HepG2 worked out at 66.2%; with MCF7, 71.4%; in the data set on HeLa, 64.2%; with HT-29, 70.2%. Besides, the viability at 24 h, 100 µM in data set [1] came out at 54%.
`O=S(=O)(c1ccccc1)N1CCN(C(c2ccccc2)c2ccccc2)CC1`: the viability at 100 µM in the data set on HepG2 turned out to be 66.2%; with MCF7 it was 68.1%; in the data set with HeLa it was 61.9%; with HT-29 it was 69.3%. For the same molecule, the viability at 24 h, 100 µM in data set [1] is 57.4%.
For `O=C(N1CCOCC1)N1CCN(C(c2ccccc2)c2ccccc2)CC1`, in that order: 61.9%, 68.7%, 53.9%, 63.4% and 56.1%.
With `COc1ccccc1NC(=S)N1CCN(C(c2ccccc2)c2ccccc2)CC1`, the viability at 100 µM was 61% in the data set on HepG2, 54.5% with MCF7, 56.8% in the data set on HeLa and 62.1% in the data set with HT-29. In addition, in data set [1], the viability at 24 h, 100 µM came to 59.7%.
In the case of `S=C(Nc1ccc(Cl)cc1)N1CCN(C(c2ccccc2)c2ccccc2)CC1`, the viability at 100 µM was found to be 66.2% in the data set with HepG2, 66.9% in the data set with MCF7, 73.9% in the data set on HeLa and 73.8% in the data set with HT-29. The viability at 24 h, 100 µM in data set [1] is 54.8%.
As to `S=C(Nc1cccc(Cl)c1)N1CCN(C(c2ccccc2)c2ccccc2)CC1`, the viability at 100 µM in the data set with HepG2 is 69.5%; with MCF7, 73.6%; in the data set with HeLa it was 69.8%; in the data set on HT-29, 69.3%. The viability at 24 h, 100 µM in data set [1] was 56.8%.
As to `CC1(C)C2CCC1(CS(=O)(=O)N1CCN(C(c3ccccc3)c3ccccc3)CC1)C(=O)C2` (stereo not given), the viability at 100 µM in the data set on HepG2 worked out at 72.6%; in the data set with MCF7, 61.7%; in the data set with HeLa it was 65.2%; with HT-29 it was 79.2%. Also, the viability at 24 h, 100 µM in data set [1] was determined as 60.4%.
Turning to `O=C(c1ccno1)N1CCN(C(c2ccccc2)c2ccccc2)CC1`, the viability at 100 µM in the data set with HepG2 amounted to 46.1%; in the data set on MCF7 it was 44.2%; with HeLa, 46.8%; in the data set with HT-29 it was 47.5%. In addition, the viability at 24 h, 100 µM in data set [1] is 58.6%.
In the case of `O=C(C1CC1)N1CCN(C(c2ccccc2)c2ccccc2)CC1`, the viability at 100 µM in the data set on HepG2 was found to be 62.9%; with MCF7 it was 61%; in the data set on HeLa it was 70.3%; in the data set on HT-29, 72%. Further, the viability at 24 h, 100 µM in data set [1] was determined as 55.1%.
In the case of `S=C(Nc1ccc(Cl)cc1Cl)N1CCN(C(c2ccccc2)c2ccccc2)CC1`, the viability at 100 µM is 59.2% in the data set with HepG2, 45.6% in the data set on MCF7, 45.5% in the data set with HeLa and 68.2% in the data set with HT-29. In addition, in data set [1], the viability at 24 h, 100 µM was 53.5%.
The like results for `O=S(=O)(CC(F)(F)F)N1CCN(C(c2ccccc2)c2ccccc2)CC1` were, in that order, 47.8%, 41.1%, 47.7%, 43.6% and 54.9%.
On to `COc1ccc(NC(=S)N2CCN(C(c3ccccc3)c3ccccc3)CC2)cc1`, for which the viability at 100 µM came to 48.8% with HepG2, 63.7% in the data set on MCF7, 66% in the data set with HeLa and 55.6% in the data set on HT-29. Further, in data set [1], the viability at 24 h, 100 µM was 55.9%.
For `S=C(Nc1ccccc1Cl)N1CCN(C(c2ccccc2)c2ccccc2)CC1`, in that order: 71.8%, 69.8%, 63.1%, 70.8% and 59.1%.
For `O=S(=O)(c1ccc(Cl)cc1F)N1CCN(C(c2ccccc2)c2ccccc2)CC1`, in that order: 70.1%, 64%, 61.9%, 76.3% and 61%.
